Values after ≈ are worked out from the molar mass of the structure shown.
Experiments:
Type in all cases: functional
Staphylococcus aureus [1] = assay: Antibacterial activity against methicillin-resistant Staphylococcus aureus ST239 HS770 by microdilution technique
Staphylococcus aureus [2] = assay: Antibacterial activity against methicillin-resistant Staphylococcus aureus ATCC 700787 by microdilution technique
Staphylococcus aureus [3] = assay: Antibacterial activity against methicillin-resistant Staphylococcus aureus ATCC 34404 by microdilution technique
Staphylococcus aureus [4] = assay: Antibacterial activity against methicillin-resistant Staphylococcus aureus CA ATCC BAA-1680 by microdilution technique
Staphylococcus aureus [5] = assay: Antibacterial activity against methicillin-resistant Staphylococcus aureus ATCC 700698 by microdilution technique
Staphylococcus aureus [6] = assay: Antibacterial activity against methicillin-resistant Staphylococcus aureus ATCC BAA-39 by microdilution technique
Staphylococcus aureus [7] = assay: Ratio of MIC for methicillin-resistant Staphylococcus aureus ST239 HS770 in absence of 10% FBS to MIC for methicillin-resistant Staphylococcus aureus ST239 HS770 in presence of 10% FBS
Summary of the method: (§1)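 MIC determined by the same turbidity-based microdilution method, once in standard medium and once in medium with 10% fetal serum added, to probe serum protein binding. The ratio is the MIC without serum over the MIC with serum, for each strain.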

Staphylococcus aureus [8] = assay: Ratio of MIC for methicillin-resistant Staphylococcus aureus CA ATCC BAA-1680 in absence of 10% FBS to MIC for methicillin-resistant Staphylococcus aureus CA ATCC BAA-1680 in presence of 10% FBS; summary of the method: as §1
Staphylococcus aureus [9] = assay: Ratio of MIC for methicillin-resistant Staphylococcus aureus ATCC BAA-39 in absence of 10% FBS to MIC for methicillin-resistant Staphylococcus aureus ATCC BAA-39 in presence of 10% FBS; summary of the method: as §1
Staphylococcus aureus [10] = assay: Ratio of MIC for methicillin-resistant Staphylococcus aureus ATCC 700698 in absence of 10% FBS to MIC for methicillin-resistant Staphylococcus aureus ATCC 700698 in presence of 10% FBS; summary of the method: as §1
Staphylococcus aureus [11] = assay: Ratio of MIC for methicillin-resistant Staphylococcus aureus ATCC 700787 in absence of 10% FBS to MIC for methicillin-resistant Staphylococcus aureus ATCC 700787 in presence of 10% FBS; summary of the method: as §1
Staphylococcus aureus [12] = assay: Ratio of MIC for methicillin-resistant Staphylococcus aureus ATCC 34404 in absence of 10% FBS to MIC for methicillin-resistant Staphylococcus aureus ATCC 34404 in presence of 10% FBS; summary of the method: as §1

Row | Compound | MIC (Staphylococcus aureus [1]) | MIC (Staphylococcus aureus [2]) | MIC (Staphylococcus aureus [3]) | MIC (Staphylococcus aureus [4]) | MIC (Staphylococcus aureus [5]) | MIC (Staphylococcus aureus [6]) | Ratio (Staphylococcus aureus [7]) | Ratio (Staphylococcus aureus [8]) | Ratio (Staphylococcus aureus [9]) | Ratio (Staphylococcus aureus [10]) | Ratio (Staphylococcus aureus [11]) | Ratio (Staphylococcus aureus [12])
1 | O=C(O)c1cn(C2CC2)c2cc(N3CCNCC3)c(F)cc2c1=O [CIPROFLOXACIN] | 62.5 µg/mL (≈ 189 µM) | 62.5 µg/mL (≈ 189 µM) | ≤ 0.48 µg/mL | – | – | – | – | – | – | – | – | –
2 | CC1(C)S[C@@H]2[C@H](NC(=O)Cc3ccccc3)C(=O)N2[C@H]1C(=O)O [PENICILLIN G] | 250 µg/mL (≈ 748 µM) | 62.5 µg/mL (≈ 187 µM) | 31.2 µg/mL (≈ 93.5 µM) | 125 µg/mL (≈ 374 µM) | 15.6 µg/mL (≈ 46.7 µM) | 62.5 µg/mL (≈ 187 µM) | – | – | – | – | – | –
3 | O=C(O)[C@@H](Cc1ccccc1)N1C(=O)/C(=C/c2cccc(Oc3cccc(Cl)c3)c2)SC1=S | 1.95 µg/mL (≈ 3.93 µM) | 3.9 µg/mL (≈ 7.86 µM) | 0.98 µg/mL (≈ 1.98 µM) | 1.95 µg/mL (≈ 3.93 µM) | 3.9 µg/mL (≈ 7.86 µM) | 1.95 µg/mL (≈ 3.93 µM) | 2 | 2 | 2 | 2 | 2 | 2
4 | O=C(O)[C@H](Cc1ccccc1)N1C(=O)/C(=C/c2cccc(Oc3ccc(Cl)c(Cl)c3)c2)SC1=S | – | 3.9 µg/mL (≈ 7.35 µM) | 0.98 µg/mL (≈ 1.85 µM) | 1.95 µg/mL (≈ 3.68 µM) | 1.95 µg/mL (≈ 3.68 µM) | 1.95 µg/mL (≈ 3.68 µM) | 2 | 2 | 2 | 2 | 2 | 2
5 | O=C(O)[C@@H](Cc1ccccc1)N1C(=O)/C(=C/c2cccc(Oc3ccc(Cl)c(Cl)c3)c2)SC1=S | 3.9 µg/mL (≈ 7.35 µM) | 15.6 µg/mL (≈ 29.4 µM) | 1.95 µg/mL (≈ 3.68 µM) | 3.9 µg/mL (≈ 7.35 µM) | 1.95 µg/mL (≈ 3.68 µM) | 1.95 µg/mL (≈ 3.68 µM) | – | – | – | – | – | –
6 | O=C(O)[C@H](Cc1ccccc1)N1C(=O)/C(=C/c2cccc(-c3ccc(Cl)c(Cl)c3)c2)SC1=S | 1.95 µg/mL (≈ 3.79 µM) | 3.9 µg/mL (≈ 7.58 µM) | 3.9 µg/mL (≈ 7.58 µM) | 7.8 µg/mL (≈ 15.2 µM) | 7.8 µg/mL (≈ 15.2 µM) | 3.9 µg/mL (≈ 7.58 µM) | – | – | – | – | – | –
7 | O=C(O)[C@H](Cc1ccccc1)N1C(=O)/C(=C/c2ccc(Oc3ccccc3)cc2)SC1=S | 7.8 µg/mL (≈ 16.9 µM) | 7.8 µg/mL (≈ 16.9 µM) | 1.95 µg/mL (≈ 4.22 µM) | 1.95 µg/mL (≈ 4.22 µM) | 1.95 µg/mL (≈ 4.22 µM) | 3.9 µg/mL (≈ 8.45 µM) | – | – | – | – | – | –
8 | O=C(O)[C@H](Cc1ccccc1)N1C(=O)/C(=C/c2cccc(Cc3ccc(Cl)c(Cl)c3)c2)SC1=S | 15.6 µg/mL (≈ 29.5 µM) | 62.5 µg/mL (≈ 118 µM) | 31.2 µg/mL (≈ 59.1 µM) | 31.2 µg/mL (≈ 59.1 µM) | 31.2 µg/mL (≈ 59.1 µM) | 15.6 µg/mL (≈ 29.5 µM) | – | – | – | – | – | –
9 | O=C(O)[C@H](Cc1ccccc1)N1C(=O)/C(=C/c2cccc(OCCc3ccccc3)c2)SC1=S | 15.6 µg/mL (≈ 31.9 µM) | 31.2 µg/mL (≈ 63.8 µM) | 31.2 µg/mL (≈ 63.8 µM) | 15.6 µg/mL (≈ 31.9 µM) | 31.2 µg/mL (≈ 63.8 µM) | 31.2 µg/mL (≈ 63.8 µM) | – | – | – | – | – | –
10 | O=C(O)[C@H](Cc1ccccc1)N1C(=O)/C(=C/c2ccccc2Oc2ccc(Cl)c(Cl)c2)SC1=S | 1.95 µg/mL (≈ 3.68 µM) | 3.9 µg/mL (≈ 7.35 µM) | 3.9 µg/mL (≈ 7.35 µM) | 3.9 µg/mL (≈ 7.35 µM) | 7.8 µg/mL (≈ 14.7 µM) | 3.9 µg/mL (≈ 7.35 µM) | – | – | – | – | – | –
11 | O=C(O)[C@H](Cc1ccccc1)N1C(=O)/C(=C/c2cccc(Oc3ccc(F)cc3)c2)SC1=S | – | 7.8 µg/mL (≈ 16.3 µM) | 7.8 µg/mL (≈ 16.3 µM) | 7.8 µg/mL (≈ 16.3 µM) | 7.8 µg/mL (≈ 16.3 µM) | 7.8 µg/mL (≈ 16.3 µM) | – | – | – | – | – | –
12 | O=C(O)[C@H](Cc1ccccc1)N1C(=O)/C(=C/c2ccccc2OCCc2ccccc2)SC1=S | 15.6 µg/mL (≈ 31.9 µM) | 15.6 µg/mL (≈ 31.9 µM) | 15.6 µg/mL (≈ 31.9 µM) | 7.8 µg/mL (≈ 15.9 µM) | 7.8 µg/mL (≈ 15.9 µM) | 15.6 µg/mL (≈ 31.9 µM) | – | – | – | – | – | –
13 | O=C(O)[C@H](Cc1ccccc1)N1C(=O)/C(=C/c2cccc(Oc3cccc(Cl)c3)c2)SC1=S | – | 15.6 µg/mL (≈ 31.5 µM) | 15.6 µg/mL (≈ 31.5 µM) | 15.6 µg/mL (≈ 31.5 µM) | 15.6 µg/mL (≈ 31.5 µM) | 15.6 µg/mL (≈ 31.5 µM) | – | – | – | – | – | –
14 | O=C(O)[C@H](Cc1ccccc1)N1C(=O)/C(=C/c2cccc(-c3cncnc3)c2)SC1=S | 125 µg/mL (≈ 279 µM) | 125 µg/mL (≈ 279 µM) | 125 µg/mL (≈ 279 µM) | 125 µg/mL (≈ 279 µM) | 125 µg/mL (≈ 279 µM) | 125 µg/mL (≈ 279 µM) | – | – | – | – | – | –
15 | O=C(O)[C@@H](Cc1ccccc1)N1C(=O)/C(=C/c2cccc(Oc3ccc(F)cc3)c2)SC1=S | 1.95 µg/mL (≈ 4.07 µM) | 1.95 µg/mL (≈ 4.07 µM) | 1.95 µg/mL (≈ 4.07 µM) | 1.95 µg/mL (≈ 4.07 µM) | 1.95 µg/mL (≈ 4.07 µM) | 1.95 µg/mL (≈ 4.07 µM) | – | – | – | – | – | –

— ChEMBL document CHEMBL2429740, “The synthesis and SAR study of phenylalanine-derived (Z)-5-arylmethylidene rhodanines as anti-methicillin-resistant Staphylococcus aureus (MRSA) compounds” (2013)
